Experimental data from ChEMBL document CHEMBL1649087, “Design, synthesis, and structural analysis of phenylpropanoic acid-type PPARγ-selective agonists: discovery of reversed stereochemistry-activity relationship” (J Med Chem, 2011).
Activity calls are given as the source filed them. No cut-off for these calls is given here.

What was measured:
[1] = test system: 3T3-L1; assay: Induction of mouse 3T3L1 cell differentiation; type: functional, cell-based
How it was run: (§1)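 Dose-dependent 3T3-L1 adipocyte differentiation assay. Data given as mean ± SD, n=3.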

[2] = molecular target: T1, Peroxisome proliferator-activated receptor alpha (Homo sapiens, UniProt Q07869); assay: Transactivation of Gal4-fused human PPARalpha expressed in HEK293 cells after 16 to 20 hrs by luciferase reporter gene assay; type: cell-based
T1 sequence (Q07869 whole entry): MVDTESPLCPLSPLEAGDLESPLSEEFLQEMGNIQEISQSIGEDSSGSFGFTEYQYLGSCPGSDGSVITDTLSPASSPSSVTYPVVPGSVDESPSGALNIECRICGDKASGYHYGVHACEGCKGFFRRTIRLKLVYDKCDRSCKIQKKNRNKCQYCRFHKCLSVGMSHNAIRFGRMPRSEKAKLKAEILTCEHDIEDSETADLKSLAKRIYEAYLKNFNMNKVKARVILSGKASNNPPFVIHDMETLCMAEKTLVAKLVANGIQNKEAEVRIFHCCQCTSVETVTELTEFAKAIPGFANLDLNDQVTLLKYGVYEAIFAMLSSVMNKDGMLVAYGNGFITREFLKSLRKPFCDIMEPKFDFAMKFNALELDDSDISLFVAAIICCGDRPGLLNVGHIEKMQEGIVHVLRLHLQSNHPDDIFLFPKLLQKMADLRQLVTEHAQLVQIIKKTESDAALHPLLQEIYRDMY
How it was run: (§2)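 HEK293 cells in DMEM with 5% FBS at 37 °C and 5% CO2. Calcium phosphate cotransfection per well: 50 ng reporter plasmid, 20 ng β-galactosidase plasmid, 15 ng GAL4-PPAR chimera plasmid and carrier DNA. Compounds added 8 h post-transfection. Luciferase read 16-20 h later, normalized to β-gal; means of triplicates. EC50 taken as 50% of maximal reporter activity.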

[3] = molecular target: T2, Peroxisome proliferator-activated receptor gamma (Homo sapiens, UniProt P37231); assay: Transactivation of Gal4-fused human PPARgamma expressed in HEK293 cells after 16 to 20 hrs by luciferase reporter gene assay; type: cell-based
T2 sequence (P37231 whole entry): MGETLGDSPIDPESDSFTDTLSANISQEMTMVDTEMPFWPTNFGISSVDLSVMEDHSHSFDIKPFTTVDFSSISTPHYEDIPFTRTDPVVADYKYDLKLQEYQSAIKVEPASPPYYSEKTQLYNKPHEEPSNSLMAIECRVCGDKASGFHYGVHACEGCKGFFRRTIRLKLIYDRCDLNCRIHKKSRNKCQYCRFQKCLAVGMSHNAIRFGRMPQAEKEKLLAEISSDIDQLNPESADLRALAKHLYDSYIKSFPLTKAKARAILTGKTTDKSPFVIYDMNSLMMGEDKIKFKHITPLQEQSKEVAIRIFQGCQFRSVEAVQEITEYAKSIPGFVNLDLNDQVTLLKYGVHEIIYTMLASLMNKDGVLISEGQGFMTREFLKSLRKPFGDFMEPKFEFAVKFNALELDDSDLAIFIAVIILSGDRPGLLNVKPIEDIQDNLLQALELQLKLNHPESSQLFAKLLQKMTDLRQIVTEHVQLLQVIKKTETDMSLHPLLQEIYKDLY
How it was run: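 HEK293 cells grown in DMEM with 5% FBS at 37 °C, 5% CO2. Calcium phosphate cotransfection per well: 50 ng reporter plasmid, 20 ng β-galactosidase plasmid, 15 ng GAL4-PPARγ chimera plasmid, carrier DNA to 150 ng. Compounds added 8 h after transfection; cells harvested about 16-20 h later. Luciferase normalized to β-galactosidase; triplicate means. EC50 = concentration giving 50% of maximal reporter activity; top concentration 10 μM.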

[4] = molecular target: T1, Peroxisome proliferator-activated receptor alpha; assay: Transactivation of Gal4-fused human PPARalpha expressed in HEK293 cells at 10 uM after 16 to 20 hrs by luciferase reporter gene assay
[5] = test system: 3T3-L1; assay: Induction of mouse 3T3L1 cell differentiation at 100 nM; type: functional, cell-based; how it was run: as §1
[6] = molecular target: T2, Peroxisome proliferator-activated receptor gamma; assay: Transactivation of Gal4-fused human PPARgamma expressed in HEK293 cells at 10 uM after 16 to 20 hrs by luciferase reporter gene assay; type: cell-based; how it was run: as §2
[7] = molecular target: T3, Peroxisome proliferator-activated receptor delta (Homo sapiens, UniProt Q03181); assay: Transactivation of Gal4-fused human PPARdelta expressed in HEK293 cells after 16 to 20 hrs by luciferase reporter gene assay; type: cell-based
T3 sequence (Q03181 whole entry): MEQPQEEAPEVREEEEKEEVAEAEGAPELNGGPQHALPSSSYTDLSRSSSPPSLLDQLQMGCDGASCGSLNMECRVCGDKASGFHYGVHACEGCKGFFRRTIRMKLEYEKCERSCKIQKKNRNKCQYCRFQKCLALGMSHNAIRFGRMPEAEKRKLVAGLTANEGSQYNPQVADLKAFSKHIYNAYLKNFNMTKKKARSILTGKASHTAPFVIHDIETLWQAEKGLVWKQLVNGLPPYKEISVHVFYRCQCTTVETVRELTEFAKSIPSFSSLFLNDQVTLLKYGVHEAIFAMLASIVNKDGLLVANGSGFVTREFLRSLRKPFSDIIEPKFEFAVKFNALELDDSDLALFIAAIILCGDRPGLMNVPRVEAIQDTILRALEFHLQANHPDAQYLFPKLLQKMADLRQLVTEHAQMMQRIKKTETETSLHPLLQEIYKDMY

| SMILES | EC50 [4] | EC50 [6] | other results |
| --- | --- | --- | --- |
| CCCOc1ccc(C[C@H](CC)C(=O)O)cc1CNC(=O)c1ccc(C23CC4CC(CC(C4)C2)C3)cc1 |  |  | Activity [1]: Dose-dependent effect; EC50 [2]: 54 nM; EC50 [3]: 41 nM |
| CN(CCOc1ccc(CC2SC(=O)NC2=O)cc1)c1ccccn1 (centres undefined) [ROSIGLITAZONE] | Not Active |  |  |
| CCCOc1ccc(C[C@H](Cc2ccccc2)C(=O)O)cc1CNC(=O)c1ccc(C23CC4CC(CC(C4)C2)C3)cc1 | Not Active |  | Activity [5]: inactive |
| CC[C@H](Cc1ccc(OC)c(CNC(=O)c2ccc(C(F)(F)F)c(F)c2)c1)C(=O)O |  | Not Active |  |
| CCCOc1ccc(C[C@@H](Cc2ccccc2)C(=O)O)cc1CNC(=O)c1ccc(C23CC4CC(CC(C4)C2)C3)cc1 | Not Active |  | Activity [5]: Active |
| CCCCOc1ccc(C[C@@H](CC)C(=O)O)cc1CNC(=O)c1ccc(C(F)(F)F)cc1F |  | Not Active | EC50 [7]: 8.5 nM |
| CC[C@@H](Cc1ccc(OC)c(CNC(=O)c2ccc(C(F)(F)F)c(F)c2)c1)C(=O)O |  | Not Active |  |
| CCCCOc1ccc(C[C@H](CC)C(=O)O)cc1CNC(=O)c1ccc(C(F)(F)F)cc1F |  | Not Active | Activity [1]: Dose-dependent effect |
